This note sets out measurements from ChEMBL document CHEMBL1148203, “Briarane diterpenes from two species of octocorals, Ellisella sp. and Pteroeides sp” (J Nat Prod, 2004).

Assay type in all cases: functional, cell-based
In one assay the test system is KB-CV60. Kind of assay: Reversal of multidrug resistance in human KB-CV60 cells after 72 hrs by MTT assay. The procedure, abridged: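 KB-CV60 MDR line (selected from KB-3-1, kept in 1 µg/mL cepharanthine and 60 ng/mL vincristine), RPMI 1640 with 10% newborn calf serum; 10 000 cells/well, 24 h preincubation at 37 °C, 5% CO2; anticancer agent plus sample for 48 h; MTT 3 h, formazan in DMSO, A540 gives % growth inhibition.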
For orientation: Tetrazolium dyes change colour on reduction, which living cells bring about.

The subject of another assay is KB-C2. In words: Reversal of multidrug resistance in human KB-C2 cells after 72 hrs by MTT assay. The procedure, abridged: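 KB-C2 MDR line (selected from KB-3-1, kept in 2 µg/mL colchicine), RPMI 1640 with 10% newborn calf serum; 10 000 cells/well, 24 h preincubation at 37 °C, 5% CO2; colchicine plus sample added for 48 h; MTT 3 h, formazan in DMSO, absorbance 540 nm gives % growth inhibition; cytotoxicity checked in parental KB-3-1.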

The next assay deals with NBT2. Kind of assay: Induction of multinuclei formation in rat NBT2 cells assessed as inhibition of cytokinesis at 0.5 to 2 ug/mL after 72 hrs. The procedure, abridged: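 Rat bladder epithelial NBT-II cells in modified Eagle's medium with 10% heat-inactivated FBS, streptomycin, amphotericin B and glutamic acid; exposed to graded briarane concentrations at 37 °C for 72 h; multinucleation scored by microscopy at 48 and 72 h.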

The structures appear in SMILES notation. Activity calls are given as the source filed them. No cut-off for these calls is given here.

`C=C1/C=C/[C@H](OC(C)=O)[C@@]2(C)[C@@H](OC(C)=O)C[C@H]3O[C@@]3(C)[C@@H]2[C@H](OC(C)=O)[C@]2(O)[C@@H](C)C(=O)O[C@H]2[C@H]1Cl`: the outcome with KB-CV60 and in the assay with KB-C2 was inactive.
On to `CCC(=O)O[C@@H]1C[C@H](OC(C)=O)[C@]2(C)[C@H](OC(C)=O)/C=C\C(CCl)=C/[C@@H]3OC(=O)[C@H](C)[C@@]3(O)[C@@H](OC(C)=O)[C@H]2[C@]1(C)O`, for which the result with KB-CV60 and with KB-C2 was inactive.
In the case of `C=C1/C=C\[C@@H](OC(C)=O)[C@@]2(C)C=C[C@@H](OC(C)=O)[C@](O)(COC(C)=O)[C@@H]2[C@H](OC(C)=O)[C@]2(O)[C@@H](C)C(=O)O[C@H]2[C@H]1Cl`, in the assay on NBT2, the outcome was Active.
On to `C=C1[C@H](Cl)[C@@H]2OC(=O)[C@H](C)[C@]23O[C@@]1(O)C[C@H](OC(C)=O)[C@]1(C)[C@H]([C@@H](C)[C@H](OC(=O)c2ccccc2)C[C@@H]1OC(C)=O)[C@@H]3OC(C)=O`, for which the outcome with KB-CV60 and with KB-C2 was Active.
As to `C=C1CC[C@@H](OC(C)=O)[C@@]2(C)[C@@H](OC(C)=O)CC[C@@]3(CO3)[C@@H]2[C@H](OC(C)=O)[C@]2(O)[C@@H](C)C(=O)O[C@H]2[C@H]1Cl`, the outcome with NBT2 was Active.
Take `CC(=O)OCC1=C/[C@@H]2OC(=O)[C@H](C)[C@@]2(O)[C@@H](OC(C)=O)[C@H]2[C@]3(C)O[C@@H]3C[C@H](OC(C)=O)[C@]2(C)[C@@H](OC(C)=O)\C=C\1`: the outcome in the assay on KB-CV60 and with KB-C2 was inactive.
